In ChEMBL document CHEMBL5247578, “Effective synthesis of benzimidazoles-imidazo[1,2-a]pyrazine conjugates: A comparative study of mono-and bis-benzimidazoles for antitumor activity” (Eur J Med Chem, 2019):

Key:
MDA-MB-231 = test: Antiproliferative activity against human MDA-MB-231 cells assessed as cell growth inhibition at 10 uM incubated for 48 hrs by sulforhodamine B assay relative to control; format: functional
Summary of the method: (§1)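 NCI-60 single-dose screen at 10^-5 M. Cells grown in RPMI 1640 with 5% FBS and 2 mM L-glutamine, plated at 5,000–40,000 cells/well, and preincubated 24 h. Drug (DMSO stock) added and incubated 48 h at 37 °C, 5% CO2. Adherent cells fixed with cold TCA, stained with 0.4% SRB in 1% acetic acid, dye solubilized in 10 mM trizma base, A515 read. Percent growth taken against time-zero and untreated control.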

OVCAR-3 = test: Antiproliferative activity against human OVCAR-3 cells assessed as cell growth inhibition at 10 uM incubated for 48 hrs by sulforhodamine B assay relative to control; format: functional; summary of the method: as §1
HT-29 = test: Antiproliferative activity against human HT-29 cells assessed as cell growth inhibition at 10 uM incubated for 48 hrs by sulforhodamine B assay relative to control; format: functional; summary of the method: as §1
HCT-15 = test: Antiproliferative activity against human HCT-15 cells assessed as cell growth inhibition at 10 uM incubated for 48 hrs by sulforhodamine B assay relative to control; format: functional
Summary of the method: (§2)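 NCI-60 one-dose prescreen at 10^-5 M. Cells grown in RPMI 1640 with 5% FBS and 2 mM glutamine, preincubated 24 h, then exposed 48 h at 37 °C. Adherent lines TCA-fixed, SRB-stained, A515 read. Growth percent relative to time-zero and control; negative values mean cell kill.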

LOX IMVI = test: Antiproliferative activity against human LOX IMVI cells assessed as cell growth inhibition at 10 uM incubated for 48 hrs by sulforhodamine B assay relative to control; format: functional; summary of the method: as §1
SF-295 = test: Antiproliferative activity against human SF-295 cells assessed as cell growth inhibition at 10 uM incubated for 48 hrs by sulforhodamine B assay relative to control; format: functional; summary of the method: as §1
ACHN = test: Antiproliferative activity against human ACHN cells assessed as cell growth inhibition at 10 uM incubated for 48 hrs by sulforhodamine B assay relative to control; format: functional
Summary of the method: (§3)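 Single-dose NCI-60 prescreen at 10^-5 M. Cells in RPMI 1640 with 5% FBS and 2 mM L-glutamine, seeded 5,000–40,000 cells/well with 24 h preincubation, then drug exposure for 48 h at 37 °C under 5% CO2. Growth read by SRB staining of TCA-fixed cells at 515 nm against time-zero and untreated controls. Negative growth values denote cell kill.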

SK-MEL-2 = test: Antiproliferative activity against human SK-MEL-2 cells assessed as cell growth inhibition at 10 uM incubated for 48 hrs by sulforhodamine B assay relative to control; format: functional; summary of the method: as §1
SF-268 = test: Antiproliferative activity against human SF-268 cells assessed as cell growth inhibition at 10 uM incubated for 48 hrs by sulforhodamine B assay relative to control; format: functional; summary of the method: as §1
UO-31 = test: Antiproliferative activity against human UO-31 cells assessed as cell growth inhibition at 10 uM incubated for 48 hrs by sulforhodamine B assay relative to control; format: functional; summary of the method: as §1
MOLT-4 = test: Antiproliferative activity against human MOLT-4 cells assessed as cell growth inhibition at 10 uM incubated for 48 hrs by sulforhodamine B assay relative to control; format: functional; summary of the method: as §1
[1] = n-Octanol/phosphate buffer partition coefficient, logP of the compound at pH 7.4 incubated for 85 mins by shake-flask method; format: physicochemical
Summary of the method: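 Octanol–water partition by shake-flask: n-octanol with 0.15 M phosphate buffer pH 7.4 at 10:1 volumes. Buffer-phase absorbance read before mixing, then shaken 50 min and centrifuged at 2500 rpm for 35 min. Buffer absorbance read again; P = (Ai−Af)/Af × Vw/Vo.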

HCT-116 = test: Antiproliferative activity against human HCT-116 cells assessed as cell growth inhibition at 10 uM incubated for 48 hrs by sulforhodamine B assay relative to control; format: functional; summary of the method: as §2
NCI/ADR-RES = test: Antiproliferative activity against human NCI/ADR-RES cells assessed as cell growth inhibition at 10 uM incubated for 48 hrs by sulforhodamine B assay relative to control; format: functional; summary of the method: as §1
786-0 = test: Antiproliferative activity against human 786-0 cells assessed as cell growth inhibition at 10 uM incubated for 48 hrs by sulforhodamine B assay relative to control; format: functional; summary of the method: as §3
EKVX = test: Antiproliferative activity against human EKVX cells assessed as cell growth inhibition at 10 uM incubated for 48 hrs by sulforhodamine B assay relative to control; format: functional; summary of the method: as §2
U-251 = test: Antiproliferative activity against human U-251 cells assessed as cell growth inhibition at 10 uM incubated for 48 hrs by sulforhodamine B assay relative to control; format: functional; summary of the method: as §1
SR = test: Antiproliferative activity against human SR cells assessed as cell growth inhibition at 10 uM incubated for 48 hrs by sulforhodamine B assay relative to control; format: functional; summary of the method: as §1
MCF7 = test: Antiproliferative activity against human MCF7 cells assessed as cell growth inhibition at 10 uM incubated for 48 hrs by sulforhodamine B assay relative to control; format: functional; summary of the method: as §1
NCI-H322M = test: Antiproliferative activity against human NCI-H322M cells assessed as cell growth inhibition at 10 uM incubated for 48 hrs by sulforhodamine B assay relative to control; format: functional; summary of the method: as §1
SF-539 = test: Antiproliferative activity against human SF-539 cells assessed as cell growth inhibition at 10 uM incubated for 48 hrs by sulforhodamine B assay relative to control; format: functional; summary of the method: as §1
OVCAR-8 = test: Antiproliferative activity against human OVCAR-8 cells assessed as cell growth inhibition at 10 uM incubated for 48 hrs by sulforhodamine B assay relative to control; format: functional; summary of the method: as §1
M14 = test: Antiproliferative activity against human M14 cells assessed as cell growth inhibition at 10 uM incubated for 48 hrs by sulforhodamine B assay relative to control; format: functional; summary of the method: as §1
SNB-19 = test: Antiproliferative activity against human SNB-19 cells assessed as cell growth inhibition at 10 uM incubated for 48 hrs by sulforhodamine B assay relative to control; format: functional; summary of the method: as §1
A498 = test: Antiproliferative activity against human A498 cells assessed as cell growth inhibition at 10 uM incubated for 48 hrs by sulforhodamine B assay relative to control; format: functional; summary of the method: as §3
MDA-MB-468 = test: Antiproliferative activity against human MDA-MB-468 cells assessed as cell growth inhibition at 10 uM incubated for 48 hrs by sulforhodamine B assay relative to control; format: functional; summary of the method: as §1
DU-145 = test: Antiproliferative activity against human DU-145 cells assessed as cell growth inhibition at 10 uM incubated for 48 hrs by sulforhodamine B assay relative to control; format: functional; summary of the method: as §2
RXF 393 = test: Antiproliferative activity against human RXF 393 cells assessed as cell growth inhibition at 10 uM incubated for 48 hrs by sulforhodamine B assay relative to control; format: functional; summary of the method: as §1
BT-549 = test: Antiproliferative activity against human BT-549 cells assessed as cell growth inhibition at 10 uM incubated for 48 hrs by sulforhodamine B assay relative to control; format: functional; summary of the method: as §3
HL-60 = test: Antiproliferative activity against human HL-60 cells assessed as cell growth inhibition at 10 uM incubated for 48 hrs by sulforhodamine B assay relative to control; format: functional; summary of the method: as §2

SMILES	inhibition at 10 µM (MDA-MB-231) [%]	inhibition at 10 µM (OVCAR-3) [%]	inhibition at 10 µM (HT-29) [%]	inhibition at 10 µM (HCT-15) [%]	inhibition at 10 µM (LOX IMVI) [%]	inhibition at 10 µM (SF-295) [%]	inhibition at 10 µM (ACHN) [%]	inhibition at 10 µM (SK-MEL-2) [%]	inhibition at 10 µM (SF-268) [%]	inhibition at 10 µM (UO-31) [%]	inhibition at 10 µM (MOLT-4) [%]	logD at 1.417 h [1]	inhibition at 10 µM (HCT-116) [%]	inhibition at 10 µM (NCI/ADR-RES) [%]	inhibition at 10 µM (786-0) [%]	inhibition at 10 µM (EKVX) [%]	inhibition at 10 µM (U-251) [%]	inhibition at 10 µM (SR) [%]	inhibition at 10 µM (MCF7) [%]	inhibition at 10 µM (SNB-19) [%]	further results
c1ccc(Cn2cnc3ccc(-c4nc(-c5cccc6ccccc56)cn5ccnc45)cc32)cc1	28.7	1.44	18.6	8.2	16.5	8.22	12.3	16.9	10.3	31.3	22.3	2	32.9	5.83	12.4	24.6	5.53	12.4	29.2	5.12	inhibition at 10 µM (NCI-H322M): 1.34%; inhibition at 10 µM (SF-539): 4.22%; inhibition at 10 µM (OVCAR-8): 6.22%; inhibition at 10 µM (M14): 4.41%; inhibition at 10 µM (A498): 6.74%
Brc1cn2ccnc2c(-c2ccc3ncn(C4CCCCC4)c3c2)n1	24.2	15.8	5.21	13.1	15.2		11.5	10.2	17.1	37.6	26.3			8.82	10	12	1.5	26.8	47.6	8.09	inhibition at 10 µM (MDA-MB-468): 44.4%; inhibition at 10 µM (DU-145): 6.2%; inhibition at 10 µM (RXF 393): 5.58%; inhibition at 10 µM (NCI-H322M): 18.1%; inhibition at 10 µM (SF-539): 10%; inhibition at 10 µM (OVCAR-8): 4.92%; inhibition at 10 µM (BT-549): 5.16%; inhibition at 10 µM (HL-60): 18%
COc1ccccc1-c1cn2ccnc2c(-c2ccc3ncn(C4CCCCC4)c3c2)n1	15.9	6.57	11.1	33.6	5.13	9.76	4.48	12.1	8.04	24	22.4	1.72	28.3	0.06	12.3	13.3	21	26.3	8.4	11.1	inhibition at 10 µM (MDA-MB-468): 14.6%; inhibition at 10 µM (RXF 393): 0.95%; inhibition at 10 µM (SF-539): 8.07%; inhibition at 10 µM (OVCAR-8): 8.78%; inhibition at 10 µM (M14): 1.12%; inhibition at 10 µM (HL-60): 14.6%; inhibition at 10 µM (A498): 13.9%
c1ccc2c(-c3cn4ccnc4c(-c4ccc5ncn(C6CCCCC6)c5c4)n3)cccc2c1	20.8	2.38	4.11	4.46	7.43	6.34	6.49	2.3	7.84	23	44.7	1.44	17.9	4.43	6.33	13.2		6.92	13	9.08	inhibition at 10 µM (MDA-MB-468): 10.4%; inhibition at 10 µM (DU-145): 5.1%; inhibition at 10 µM (NCI-H322M): 4.74%; inhibition at 10 µM (HL-60): 38.9%; inhibition at 10 µM (A498): 14%
Fc1ccccc1-c1cn2ccnc2c(-c2ccc3ncn(C4CCCCC4)c3c2)n1	21.3	0.17	7.26	6.18	5.77	10.4	13.2	10.5	6.04	22.9	22.5	1.95	25.8	4.51	2.94	16	11.4	16.3	11.2	7.56	inhibition at 10 µM (MDA-MB-468): 27.6%; inhibition at 10 µM (DU-145): 0.96%; inhibition at 10 µM (RXF 393): 12.3%; inhibition at 10 µM (SF-539): 4.51%; inhibition at 10 µM (OVCAR-8): 14.1%; inhibition at 10 µM (M14): 2.92%; inhibition at 10 µM (BT-549): 4.08%; inhibition at 10 µM (HL-60): 9.3%
